# TCR CD3 inh = inhibitors of human TCR-CD3 interaction; inhibition, % at 9.4 µM; 360,000 tested, 0.37% active; TAMRA-labeled TCR probe fluorescence, biochemical;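 further: recombinant mutant TCR 2C K166C tagged with TAMRA read by polarization; 0% = receptor in buffer alone and 100% = receptor with positive control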
# ARNT TACC3 PPI = ARNT/TACC3 interaction disruption; AlphaScreen His-ARNT PAS-B/GST-TACC3 binding, luminescence; TACC3 fragment carries E629A point mutation; 390,000 tested, 0.66% active; AID 623870; inhibition, % at 9.99 µM; Q9Y6A5;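 active means mean inhibition of replicates at least 50% and at least half of replicates each reaching 50%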;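 further: 0% = complete ARNT plus TACC3 wells and 100% = ARNT alone without TACC3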
# ABHD4 inh = inhibits mouse alpha/beta hydrolase domain 4; 370,000 tested, 0.54% active; Q8VD66; inhibition, % at 8.92 µM; purified mABHD4, FP-Rh probe fluorescence polarization;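 active means inhibition exceeding the mean over every tested compound plus 3 SD, cut at about 30% in these data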;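 further: 0% = plate median of compound wells and 100% = S159A mutant with DMSO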
#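 system = mouse ABHD4 enzyme, wild type | medium = HEPES pH 7.0, NaCl, Pluronic buffer | also added = FP-Rh probe | incubation = Enzyme–compound pre-incubation 45 min, then probe 60 min, both 25 °C | technique = fluorescence polarization, excitation 525 nm, emission 598 nm, BODIPY TMR filters | controls = S159A mutant high control, sample median low control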
# HTRA1 inh = HTRA1 (human) protease inhibition | Q92743 | recombinant HTRA1, FP-rhodamine activity-based probe, fluorescence polarization | inhibition, % at 5.96 µM | 340,000 tested, 0.5% active | AID 504803; in the data active means inhibition above about 36%;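 further: 0% = enzyme with DMSO and 100% = wells lacking enzyme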
# SIAE inh = blocks human sialic acid acetylesterase. inhibition, % at 9.66 µM. 370,000 tested, 0.69% active. SIAE FP-Rh probe binding, fluorescence polarization;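 active means inhibition above a cutoff: mean of compounds within the control limits plus 3 SD of those, cut at about 17% in these data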;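 further: 0% = plate median of compound wells and 100% = probe without SIAE protein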
# Target sequence (Q9HAT2 whole entry, looked up): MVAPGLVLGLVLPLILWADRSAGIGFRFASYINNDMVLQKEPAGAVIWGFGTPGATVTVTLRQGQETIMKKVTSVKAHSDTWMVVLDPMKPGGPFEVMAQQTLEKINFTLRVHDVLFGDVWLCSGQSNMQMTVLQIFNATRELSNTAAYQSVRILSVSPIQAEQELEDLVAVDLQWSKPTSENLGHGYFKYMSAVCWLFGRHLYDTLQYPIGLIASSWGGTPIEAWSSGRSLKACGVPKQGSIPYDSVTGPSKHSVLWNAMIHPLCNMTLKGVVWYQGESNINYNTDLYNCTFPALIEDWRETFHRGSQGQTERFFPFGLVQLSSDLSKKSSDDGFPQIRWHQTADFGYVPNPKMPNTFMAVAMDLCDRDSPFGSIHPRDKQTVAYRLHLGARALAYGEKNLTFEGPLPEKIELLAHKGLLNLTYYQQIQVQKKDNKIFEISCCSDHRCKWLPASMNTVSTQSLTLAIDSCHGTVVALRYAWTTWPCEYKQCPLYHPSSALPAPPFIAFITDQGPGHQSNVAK
# BSA TAMRA ctr = counter-screen for TCR-CD3 interaction inhibitors: BSA probe. shares compounds with TCR CD3 inh. TAMRA-labeled BSA probe fluorescence counterscreen. inhibition, % at 9.4 µM. 1,200 tested, 10% active; in the data active means inhibition above about 23%;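 further: 0% = buffer low control and 100% = reference high control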
# TCR-CD3 inh conf = confirmation of human TCR-CD3 interaction inhibitors; AID 652036; inhibition, % at 9.4 µM; TAMRA-labeled TCR probe fluorescence binding assay; 1,200 tested, 48% active; shares compounds with TCR CD3 inh
# The depositor's hits bear a star; / = no result shown. A selection: hits, their analogues and other compounds. The true share with any hit is near 1.8%. Unless noted, no stated cut-off is given here; in the data, active means inhibition above about 19%; inactive means the rest.
SMILES,TCR CD3 inh,ARNT TACC3 PPI,ABHD4 inh,HTRA1 inh,SIAE inh,BSA TAMRA ctr,TCR-CD3 inh conf
O=C(C[C@@H]1C[C@H]2c3cc(NC(=O)Nc4ccc(F)cc4)ccc3O[C@H]2[C@@H](CO)O1)NC1CCCC1,/,-5,/,/,/,/,/
COc1ccc(N2CCN(C(c3cccs3)C(C)NC(=O)C(=O)N3CCCC3)CC2)cc1 (configuration not stated),20*,2,6,3,9,1,1
CCN(CC)C(=O)CSc1ncnc2c(-c3cccs3)nsc12,20*,-10,5,-32,-5,-4,12
CCOC(=O)c1c(C)[nH]c(C(=O)N/N=C/c2cc([N+](=O)[O-])ccc2O)c1C,21*,72*,1,14,-1,-10,41*
COc1ccc(CCNc2ncnc3cc(OC)c(OC)cc23)cc1OC,-8,-2,-2,-1,-6,/,/
O=C(C[C@H]1CC[C@@H]2NC[C@H](O)COC[C@H]2O1)NCCc1ccccc1,/,-7,/,/,/,/,/
N#Cc1c(N)sc(=S)c2c1CCCCC2,26*,-15,35*,26,3,21,26*
C[C@@H]1CN([C@H](C)CO)S(=O)(=O)c2ccc(-c3cccnc3)cc2O[C@@H]1CN(C)CC1CC1,/,-4,/,/,/,/,/
O=C(O)C1CC=CCC1C(=O)N1CCN(c2nc(-c3ccccc3Cl)c3cc(Br)ccc3n2)CC1 (configuration not stated),52*,-20,17,-27,6,0,1
COC(=O)c1ccccc1-c1ccc(/C=N/NC(=O)c2cc3ccccc3o2)o1,-1,1,-24,-51,-23,/,/
C[C@H](CO)N1C[C@H](C)[C@H](CN(C)C(=O)Nc2ccc3c(c2)OCO3)Oc2ccc(NC(=O)Nc3ccc(C(F)(F)F)cc3)cc2CC1=O,/,8,/,/,/,/,/
CN(C(=O)c1cccc(S(=O)(=O)N2CCCC2)c1)C1CCCCC1,23*,/,4,2,5,6,1
O=C(C[C@@H]1CC[C@@H]2[C@H](COC[C@@H](O)CN2Cc2cc(F)cc(F)c2)O1)NC1CCC1,/,0,/,/,/,/,/
CS(=O)(=O)N(Cc1ccc(C(=O)NN=C2CCCCCC2)cc1)c1ccccc1,33*,1,12,-18,-8,0,-2
O=C(CNC(=O)/C=C/c1ccco1)N=Nc1c(O)[nH]c2ccccc12,29*,-22,14,4,6,-3,43*
Cc1noc(C)c1S(=O)(=O)N(C)C[C@@H]1OCCCC[C@@H](C)Oc2ccc(NC(=O)NC(C)C)cc2C(=O)N([C@H](C)CO)C[C@H]1C,/,2,/,/,/,/,/
Cc1ccc(NC(=O)C(C)OC(=O)c2ccc(NC(=O)CC#N)cc2)cc1S(=O)(=O)N1CCOCC1 (configuration not stated),27*,3,-64,-40,-92,-3,4
CC(C)C#Cc1cnc2c(c1)C(=O)N([C@@H](C)CO)C[C@@H](C)[C@@H](CN(C)C(=O)Cc1ccncc1)O2,/,3,/,/,/,/,/
CN(C)c1ccc(N2C(=O)CC(Nc3ccc(N4CCOCC4)cc3)C2=O)cc1 (configuration not stated),-7,0,21,6,11,/,/
C[N+](C)(CCOc1ccccc1)Cc1ccccc1 (tested in a mixture with another compound),11,-25,4,7,14,/,/
COc1ccccc1OCC(=O)N/N=C/C=C/c1ccc([N+](=O)[O-])o1,27*,6,24,0,16,-1,1
O=C1NNC(=O)C1c1ccccc1,35*,8,3,6,0,1,9
C[C@H]1CN([C@@H](C)CO)C(=O)c2cc(NC(=O)NC3CCCCC3)ccc2O[C@H]1CN(C)C(=O)Nc1ccc2c(c1)OCO2,/,-6,/,/,/,/,/
Cc1ncc(CO)c2c1Oc1nc(-c3ccccc3)nc(SCC(=O)Nc3cccc(O)c3)c1C2,21*,5,-97,-113,-78,3,7
COCCCNC(=S)Nc1cc(C)c(C)cc1C,-2,2,5,4,0,/,/
O=C(NNC(=O)c1nn(-c2ccc(F)cc2)ccc1=O)Nc1cccc(Cl)c1,34*,-8,1,/,10,-14,26*
